ChEMBL document CHEMBL1125259, “Lipophilic glycosyl phosphotriester derivatives of AZT: synthesis, NMR transmembrane transport study, and antiviral activity” (1991)

How the values were obtained:
CCRF-CEM [1] = test: Concentration that reduced by 50% the HIV induced CPE (cytopathic effect) on day 19.; format: functional; details: Homo sapiens, 456 h, read-out: ED50 (the source's name)
Procedure, shortened: (§1)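 CEM-C113 cells (1×10^5 cells/mL) were infected with HIV-1 LAV-Bru or mock-infected, with compound dilutions in triplicate, for at least 7 days. Medium with or without drug was renewed every 3–4 days for longer runs. MTT absorbance was read at 540 nm. CD50 = 50% reduction of mock-infected absorbance; ED50 = dose giving 50% protection from CPE. Values are averages of at least two experiments.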

CCRF-CEM [2] = test: Concentration that reduced by 50% the HIV induced CPE (cytopathic effect) on day 7.; format: functional; details: Homo sapiens, 168 h, read-out: ED50 (the source's name); procedure, shortened: as §1
CCRF-CEM [3] = test: Concentration required to reduce the viability of uninfected cells (CEM-CL13) by 50% on day 11.; format: functional; details: Homo sapiens, 264 h, read-out: CD50 (the source's name); procedure, shortened: as §1
CCRF-CEM [4] = test: Concentration required to reduce the viability of uninfected cells (CEM-CL13) by 50% on day 19.; format: functional; details: Homo sapiens, 456 h, read-out: CD50 (the source's name); procedure, shortened: as §1
CCRF-CEM [5] = test: Concentration required to reduce the viability of uninfected cells (CEM-CL13) by 50% on day 22.; format: functional; details: Homo sapiens, 528 h, read-out: CD50 (the source's name); procedure, shortened: as §1
[6] = target: Human immunodeficiency virus type 1 reverse transcriptase (Human immunodeficiency virus 1) (UniProt Q72547); test: Compound ability to inhibit the production of HIV reverse transcriptase (RT) in culture supernatant of CEM-CL13 on at 15 days at a concentration 0.2 uM; format: functional
Procedure, shortened: (§2)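 CEM-C113 cells in RPMI 1640 with 5% heat-inactivated FCS and polybrene (2 µg/mL) were plated at 1×10^5 cells/mL with compound in PBS, in triplicate, and infected with HIV-1 LAV-Bru. From day 7, every 3–4 days, fresh medium with or without drug was added and 50 µL supernatant was taken for RT microassay. The RT microassay used poly(rA)-oligo(dT) and (methyl-³H)dTTP for 1 h at 37 °C, with TCA precipitation, read as cpm/50 µL.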

[7] = target: Human immunodeficiency virus type 1 reverse transcriptase (Human immunodeficiency virus 1) (UniProt Q72547); test: Compound ability to inhibit the production of HIV reverse transcriptase (RT) in culture supernatant of CEM-CL13 on at 15 days at a concentration 1 uM; format: functional; procedure, shortened: as §2
[8] = target: Human immunodeficiency virus type 1 reverse transcriptase (Human immunodeficiency virus 1) (UniProt Q72547); test: Compound ability to inhibit the production of HIV reverse transcriptase (RT) in culture supernatant of CEM-CL13 on at 22 days at a concentration 1 uM; format: functional; procedure, shortened: as §2
[9] = target: Human immunodeficiency virus type 1 reverse transcriptase (Human immunodeficiency virus 1) (UniProt Q72547); test: Compounds were evaluated for anti-RT activity at 7 days of culture; format: functional
Procedure, shortened: (§3)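 HIV-1 (12 500 CCID50) was preincubated with compound at 25 µM final for 60 min at 37 °C, pelleted by ultracentrifugation and resuspended. RT was measured at once with poly(rA)-oligo(dT) and ³H-dTTP (1 h, 37 °C, cpm). Treated virus was then put on CEM-C113 cells for 60 min and replaced with compound-free medium. Supernatant RT was read at days 7 and 9.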

[10] = target: Human immunodeficiency virus type 1 reverse transcriptase (Human immunodeficiency virus 1) (UniProt Q72547); test: Compounds were evaluated for anti-RT activity at 9 days of culture; format: functional; procedure, shortened: as §3
[11] = target: Human immunodeficiency virus type 1 reverse transcriptase (Human immunodeficiency virus 1) (UniProt Q72547); test: Compounds were evaluated for anti-RT activity by MTT dose and % cell / viability was reported at 9 days of culture; format: functional
Procedure, shortened: (§4)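 HIV-1 was preincubated with compound at 25 µM for 60 min at 37 °C, pelleted, and added to CEM-C113 cells (1×10^5 cells/mL) for 60 min at 37 °C. Medium was then replaced without compound. At days 7 and 9, viability was read by MTT assay on 100 µL of cell suspension.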

[12] = target: Human immunodeficiency virus type 1 reverse transcriptase (Human immunodeficiency virus 1) (UniProt Q72547); test: Percent inhibition evaluated for anti-RT activity at 0 days of culture; format: functional; parameters: concentration or dose not given beside the values; details: concentration not given here; procedure, shortened: as §3
[13] = target: Human immunodeficiency virus type 1 reverse transcriptase (Human immunodeficiency virus 1) (UniProt Q72547); test: Percent inhibition measured as the production of HIV reverse transcriptase (RT) in culture supernatant of monocytic U937 on at 11 days at a concentration 0.2 uM; format: functional
Procedure, shortened: (§5)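 HIV-1-infected monocytic U937 cultures were kept up to 14 days with compound. Supernatant RT activity was measured as for CEM-C113, as [³H] cpm/50 µL. % inhibition = 100 − 100 × (cpm of treated samples / cpm of control virus).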

[14] = target: Human immunodeficiency virus type 1 reverse transcriptase (Human immunodeficiency virus 1) (UniProt Q72547); test: Percent inhibition measured as the production of HIV reverse transcriptase (RT) in culture supernatant of monocytic U937 on at 14 days at a concentration 0.2 uM; format: functional
Procedure, shortened: (§6)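 U937 cells in RPMI 1640 with 5% heat-inactivated FCS, penicillin, streptomycin and polybrene (2 μg/mL), 37 °C, 5% CO2. Infected with HIV-1 LAV-Bru; compounds diluted in PBS. 50 μL supernatant aliquots were assayed for RT: 1 h, 37 °C, pH 7.8, Mg2+, poly(rA)-oligo(dT), [3H]dTTP, TCA-pyrophosphate stop, filter counting. % inhibition = 100 − 100 × (treated cpm / virus-control cpm).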

[15] = target: Human immunodeficiency virus type 1 reverse transcriptase (Human immunodeficiency virus 1) (UniProt Q72547); test: Percent inhibition measured as the production of HIV reverse transcriptase (RT) in culture supernatant of monocytic U937 on at 7 days at a concentration 0.2 uM; format: functional; procedure, shortened: as §6
[16] = target: Human immunodeficiency virus type 1 reverse transcriptase (Human immunodeficiency virus 1) (UniProt Q72547); test: Compounds were evaluated for anti-RT activity by MTT dose and %protection was reported at 9 days of culture; format: functional; procedure, shortened: as §4
[17] = target: Human immunodeficiency virus type 1 reverse transcriptase (Human immunodeficiency virus 1) (UniProt Q72547); test: Compound ability to inhibit the production of HIV reverse transcriptase (RT) in culture supernatant of monocytic U937 on at 14 days at a concentration 5 uM; format: functional; procedure, shortened: as §5
[18] = target: Human immunodeficiency virus type 1 reverse transcriptase (Human immunodeficiency virus 1) (UniProt Q72547); test: Compound ability to inhibit the production of HIV reverse transcriptase (RT) in preinfected PBL (peripheral blood lymphocytes) at 21 days at a concentration 1 uM; format: functional
Procedure, shortened: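 PBL were infected with HIV-1 for 1 h at 37 °C, washed twice, and resuspended in complete medium with 10% interleukin-2 and anti-human α-interferon (1000 units/mL). Cells were plated at 1×10^6 cells/well with or without compound. At each time point, 50 µL supernatant was taken for RT assay ([³H]dTTP incorporation, cpm).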

[19] = target: Human immunodeficiency virus type 1 reverse transcriptase (Human immunodeficiency virus 1) (UniProt Q72547); test: Compound ability to inhibit the production of HIV reverse transcriptase (RT) in culture supernatant of monocytic U937 on at 11 days at a concentration 5 uM; format: functional; procedure, shortened: as §5
[20] = target: Human immunodeficiency virus type 1 reverse transcriptase (Human immunodeficiency virus 1) (UniProt Q72547); test: Compound ability to inhibit the production of HIV reverse transcriptase (RT) in culture supernatant of CEM-CL13 on at 22 days at a concentration 5 uM; format: functional; procedure, shortened: as §2
[21] = target: Human immunodeficiency virus type 1 reverse transcriptase (Human immunodeficiency virus 1) (UniProt Q72547); test: Compound ability to inhibit the production of HIV reverse transcriptase (RT) in culture supernatant of CEM-CL13 on at 7 days at a concentration 5 uM; format: functional; procedure, shortened: as §2
[22] = target: Human immunodeficiency virus type 1 reverse transcriptase (Human immunodeficiency virus 1) (UniProt Q72547); test: Percent inhibition measured as the production of HIV reverse transcriptase (RT) in culture supernatant of monocytic U937 on at 11 days at a concentration 5 uM; format: functional; procedure, shortened: as §6
[23] = target: Human immunodeficiency virus type 1 reverse transcriptase (Human immunodeficiency virus 1) (UniProt Q72547); test: Percent inhibition measured as the production of HIV reverse transcriptase (RT) in culture supernatant of monocytic U937 on at 7 days at a concentration 5 uM; format: functional; procedure, shortened: as §6
[24] = target: Human immunodeficiency virus type 1 reverse transcriptase (Human immunodeficiency virus 1) (UniProt Q72547); details: at 25 µM
[25] = target: Human immunodeficiency virus type 1 reverse transcriptase (Human immunodeficiency virus 1) (UniProt Q72547); details: at 25 µM; remark: listed apart in the source

Row | Structure (SMILES) | EC50 (CCRF-CEM [1]) | EC50 (CCRF-CEM [2]) | CC50 (CCRF-CEM [3]) | CC50 (CCRF-CEM [4]) | CC50 (CCRF-CEM [5]) | Activity (c.p.m. 50ul-1) [6] | Activity (c.p.m. 50ul-1) [7] | Activity (c.p.m. 50ul-1) [8] | Activity (c.p.m. 50ul-1) [9] | Activity (c.p.m. 50ul-1) [10] | Cell viability [11] | inhibition [12] | inhibition [13] | inhibition [14] | inhibition [15] | Protection [16] | further results
1 | CCCCCCCCCCCCCCCCOP(=O)(OCCO[C@H]1O[C@H](CO)[C@@H](O)[C@H](O)[C@@H]1O)OCC1OC(n2cc(C)c(=O)[nH]c2=O)CC1N=[N+]=[N-] (stereo partly specified) | 1700 nM | 180 nM | 28000 nM | 3400 nM | 3400 nM | 2400 | 5500 | 48000 | 81000 | 44000 | 25% | 26% | 9% | 0% | 0% | 4% | 
2 | CCCCCCCCCCCCCCCCOP(=O)(OC[C@H]1OC(O)[C@@H](O)[C@@H](O)[C@@H]1O)OC[C@H]1OC(n2cc(C)c(=O)[nH]c2=O)C[C@@H]1N=[N+]=[N-] (stereo partly specified) | 500 nM | 140 nM | 2600 nM | 2500 nM | 2500 nM | 1700 | 500 | 3900 | 18000 | 10000 | 32% | 30% | 0% | 0% | 0% | 18% | 
3 | Cc1cn([C@H]2C[C@H](N=[N+]=[N-])[C@@H](CO)O2)c(=O)[nH]c1=O [ZIDOVUDINE] | 180 nM | 120 nM | 23000 nM | 26000 nM | 22000 nM | 1100 | 600 | 1700 | 5000 | 7500 | 79% |  | 0% | 0% | 91% | 76% | Activity (c.p.m. 50ul-1) [17]: 33000; Activity (c.p.m. 50ul-1) [18]: 44400; Activity (c.p.m. 50ul-1) [19]: 118000; Activity (c.p.m. 50ul-1) [20]: 500; Activity (c.p.m. 50ul-1) [21]: 900; inhibition [22]: 18%; inhibition [23]: 86%; inhibition [24]: 25%; inhibition [25]: 0%
